Experimental data reported in ChEMBL document CHEMBL4011632, “Design, Synthesis, and Evaluation of Thiazolidine-2,4-dione Derivatives as a Novel Class of Glutaminase Inhibitors” (J Med Chem, 2017).
Calls of active or inactive are those of the source. The rule behind the calls is not given here.

How the values were obtained:
[1] = Inhibition of recombinant human His-tagged KGA S384A mutant expressed in Escherichia coli BL21(DE3)pLysS using glutamine substrate preincubated for 10 mins followed by substrate addition measured after 60 mins
[2] = Inhibition of recombinant human His-tagged KGA K507A mutant expressed in Escherichia coli BL21(DE3)pLysS using glutamine substrate preincubated for 10 mins followed by substrate addition measured after 60 mins
[3] = species: Homo sapiens; assay: Selectivity ratio of IC50 for recombinant human His-tagged KGA R387A mutant expressed in Escherichia coli BL21(DE3)pLysS to IC50 for human His-tagged KGA (L123 to L669 residues) expressed in Escherichia coli BL21(DE3)pLysS
[4] = molecular target: T1, Peroxisome proliferator-activated receptor delta (Homo sapiens) (UniProt Q03181); assay: Transactivation of GAL4-DBD fused human PPARdelta LBD (165 to 441 residues) expressed in African green monkey CV1 cells after 18 to 24 hrs by luciferase reporter gene assay; type: cell-based
T1 sequence (whole entry): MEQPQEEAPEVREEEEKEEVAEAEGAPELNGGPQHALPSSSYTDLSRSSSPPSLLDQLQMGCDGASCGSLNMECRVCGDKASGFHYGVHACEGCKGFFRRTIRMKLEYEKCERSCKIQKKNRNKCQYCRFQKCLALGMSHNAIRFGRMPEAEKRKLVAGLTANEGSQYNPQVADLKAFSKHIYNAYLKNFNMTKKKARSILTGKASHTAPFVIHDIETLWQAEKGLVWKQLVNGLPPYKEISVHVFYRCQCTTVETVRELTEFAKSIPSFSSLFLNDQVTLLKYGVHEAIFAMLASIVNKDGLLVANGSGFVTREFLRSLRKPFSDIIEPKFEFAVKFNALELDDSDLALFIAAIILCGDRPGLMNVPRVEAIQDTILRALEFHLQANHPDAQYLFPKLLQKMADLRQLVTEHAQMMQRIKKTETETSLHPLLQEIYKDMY

[5] = Inhibition of recombinant human His-tagged KGA R387L mutant expressed in Escherichia coli BL21(DE3)pLysS using glutamine substrate preincubated for 10 mins followed by substrate addition measured after 60 mins
[6] = molecular target: T2, Peroxisome proliferator-activated receptor alpha (Homo sapiens) (UniProt Q07869); assay: Transactivation of GAL4-DBD fused human PPARalpha LBD (193 to 469 residues) expressed in African green monkey CV1 cells after 18 to 24 hrs by luciferase reporter gene assay; type: cell-based
T2 sequence (whole entry): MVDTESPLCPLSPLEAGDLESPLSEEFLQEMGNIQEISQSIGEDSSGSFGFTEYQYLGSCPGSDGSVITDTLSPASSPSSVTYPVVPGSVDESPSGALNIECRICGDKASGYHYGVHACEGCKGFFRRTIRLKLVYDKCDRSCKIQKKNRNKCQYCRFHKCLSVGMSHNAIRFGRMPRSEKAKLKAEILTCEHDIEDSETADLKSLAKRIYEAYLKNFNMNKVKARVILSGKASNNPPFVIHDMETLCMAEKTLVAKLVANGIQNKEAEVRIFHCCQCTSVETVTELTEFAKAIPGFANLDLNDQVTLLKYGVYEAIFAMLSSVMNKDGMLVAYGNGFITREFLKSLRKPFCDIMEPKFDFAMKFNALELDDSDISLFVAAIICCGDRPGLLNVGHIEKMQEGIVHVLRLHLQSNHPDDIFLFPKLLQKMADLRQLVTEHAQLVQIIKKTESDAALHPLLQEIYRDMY

[7] = molecular target: T3, Peroxisome proliferator-activated receptor gamma (Homo sapiens) (UniProt P37231); assay: Transactivation of GAL4-DBD fused human PPARgamma LBD (199 to 477 residues) expressed in African green monkey CV1 cells after 18 to 24 hrs by luciferase reporter gene assay; type: cell-based
T3 sequence (whole entry): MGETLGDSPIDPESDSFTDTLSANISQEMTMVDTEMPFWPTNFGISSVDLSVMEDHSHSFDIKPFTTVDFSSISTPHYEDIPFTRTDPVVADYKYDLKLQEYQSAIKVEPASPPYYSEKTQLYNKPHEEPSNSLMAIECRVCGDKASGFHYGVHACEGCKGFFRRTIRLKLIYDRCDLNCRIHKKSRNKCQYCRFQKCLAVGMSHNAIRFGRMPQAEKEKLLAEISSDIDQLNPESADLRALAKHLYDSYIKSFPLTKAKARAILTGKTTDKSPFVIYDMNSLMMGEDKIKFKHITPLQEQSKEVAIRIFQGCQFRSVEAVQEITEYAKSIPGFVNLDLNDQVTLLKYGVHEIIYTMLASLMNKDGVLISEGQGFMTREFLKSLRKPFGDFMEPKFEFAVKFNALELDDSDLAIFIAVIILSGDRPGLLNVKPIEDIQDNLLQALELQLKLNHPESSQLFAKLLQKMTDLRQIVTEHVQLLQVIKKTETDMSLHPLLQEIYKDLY

[8] = molecular target: Glutaminase 1/2 (Homo sapiens) (UniProt O94925+Q9UI32); details: 3.13 to 100 uM
[9] = system: Mus musculus; assay: Toxicity in BALB/CAnN.Cg-Foxn1nu/CrlNarl mouse xenografted with human Aspc-1 cells assessed as overt toxicity at 25 to 50 mg/kg, ip once daily administered for 5 days followed by 2 days without dosing for 68 days; type: organism-based, BALB/C; details: in vivo
[10] = system: Mus musculus; assay: Toxicity in BALB/CAnN.Cg-Foxn1nu/CrlNarl mouse xenografted with human Aspc-1 cells assessed as loss in body weight at 25 to50 mg/kg, ip once daily administered for 5 days followed by 2 days without dosing for 68 days relative to control; type: organism-based, BALB/C; details: in vivo, 1632 h
[11] = Oral bioavailability in Sprague-Dawley rat at 1 mg/kg by HPLC-MS analysis; type: ADME, organism-based; details: in vivo
Method in brief: (§1)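 Male rats (330−380 g, 9−10 weeks old), jugular-vein cannulated 1 day before dosing, n = 3. Dosed iv in DMA/PEG400 (20%/80%, v/v) or po in 1% CMC/0.5% Tween-80. Blood (100 μL) drawn at 0, 2 min, 5 min (iv only), 15 and 30 min, and 1, 2, 4, 6, 8 and 24 h. Plasma measured by LC-MS/MS; parameters from noncompartmental analysis.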

[12] = system: Mus musculus; assay: Toxicity in BALB/CAnN.Cg-Foxn1nu/CrlNarl mouse xenografted with human Aspc-1 cells assessed as loss in body weight at 50 mg/kg, ip once daily administered for 5 days followed by 2 days without dosing for 43 days relative to control; type: organism-based, BALB/C; details: in vivo
[13] = Tmax in Sprague-Dawley rat at 1 mg/kg, po by HPLC-MS analysis; type: ADME, organism-based; details: in vivo; method in brief: as §1
[14] = AUC (0 to infinity) in Sprague-Dawley rat at 0.1 mg/kg, iv by HPLC-MS analysis; type: ADME, organism-based; parameters: dose 0.1 mg/kg, time infinity, route intravenous; details: in vivo; method in brief: as §1
[15] = system: Mus musculus; assay: Toxicity in BALB/CAnN.Cg-Foxn1nu/CrlNarl mouse xenografted with human Aspc-1 cells assessed as overt toxicity at 25 to 50 mg/kg, ip once daily administered for 5 days followed by 2 days without dosing for 43 days; type: organism-based, BALB/C; details: in vivo
[16] = Cmax in Sprague-Dawley rat at 1 mg/kg, po by HPLC-MS analysis; type: ADME, organism-based; parameters: dose 1 mg/kg, route oral; details: in vivo; method in brief: as §1
[17] = AUC (0 to infinity) in Sprague-Dawley rat at 1 mg/kg, po by HPLC-MS analysis; type: ADME, organism-based; parameters: dose 1 mg/kg, route oral, time infinity; details: in vivo; method in brief: as §1

Glutaminase 1/2 (Homo sapiens), sequence (O94925 whole entry, looked up): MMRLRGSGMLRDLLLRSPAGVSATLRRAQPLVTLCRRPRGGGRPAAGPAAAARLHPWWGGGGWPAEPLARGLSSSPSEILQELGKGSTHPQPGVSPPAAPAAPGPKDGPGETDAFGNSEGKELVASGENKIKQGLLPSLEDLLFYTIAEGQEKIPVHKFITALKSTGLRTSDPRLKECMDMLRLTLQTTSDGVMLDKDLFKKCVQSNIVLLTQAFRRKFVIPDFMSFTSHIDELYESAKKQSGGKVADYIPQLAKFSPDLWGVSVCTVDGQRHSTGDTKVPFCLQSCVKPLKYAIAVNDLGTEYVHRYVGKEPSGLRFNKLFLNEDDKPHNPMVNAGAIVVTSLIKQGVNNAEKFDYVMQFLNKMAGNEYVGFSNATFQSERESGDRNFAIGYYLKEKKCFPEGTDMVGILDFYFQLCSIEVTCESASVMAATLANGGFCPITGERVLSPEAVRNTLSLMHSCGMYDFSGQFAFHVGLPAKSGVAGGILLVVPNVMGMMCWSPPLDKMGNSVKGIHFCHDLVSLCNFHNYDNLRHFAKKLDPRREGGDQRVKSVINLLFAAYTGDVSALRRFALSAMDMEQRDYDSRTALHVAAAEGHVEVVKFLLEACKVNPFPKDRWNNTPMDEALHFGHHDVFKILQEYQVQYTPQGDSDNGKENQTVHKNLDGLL
Glutaminase 1/2 (Homo sapiens), sequence (Q9UI32 whole entry, looked up): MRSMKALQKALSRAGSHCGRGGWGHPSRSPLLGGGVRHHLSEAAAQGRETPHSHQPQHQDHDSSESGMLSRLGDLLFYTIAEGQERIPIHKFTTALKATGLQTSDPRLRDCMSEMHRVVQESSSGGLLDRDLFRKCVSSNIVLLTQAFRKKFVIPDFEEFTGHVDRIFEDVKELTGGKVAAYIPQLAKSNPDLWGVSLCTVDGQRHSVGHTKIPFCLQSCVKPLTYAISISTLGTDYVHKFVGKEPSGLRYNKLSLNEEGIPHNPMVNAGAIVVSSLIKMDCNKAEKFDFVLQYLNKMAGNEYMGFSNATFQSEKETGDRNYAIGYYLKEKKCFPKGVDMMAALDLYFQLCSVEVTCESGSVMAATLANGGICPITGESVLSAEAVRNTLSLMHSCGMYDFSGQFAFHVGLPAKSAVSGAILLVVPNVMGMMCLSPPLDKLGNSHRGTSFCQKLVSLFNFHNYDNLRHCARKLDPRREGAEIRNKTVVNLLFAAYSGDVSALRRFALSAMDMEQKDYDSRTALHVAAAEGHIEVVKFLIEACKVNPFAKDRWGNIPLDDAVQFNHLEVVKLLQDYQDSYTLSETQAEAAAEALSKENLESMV

IC50 [1] [nM] | IC50 [2] [nM] | Ratio IC50 [3] | Activity [4] | IC50 [5] [nM] | Activity [6] | Activity [7] | inhibition [8] | bioavailability [11] [%] | Tmax [13] [h] | AUC(0-inf) [14] [ng·h/mL] | Cmax [16] [ng/mL] | AUC(0-inf) [17] [ng·h/mL] | SMILES | Activity [9] | Activity [10] [%] | Activity [12] [%] | Activity [15]
87 | 269 | 191 | inactive | 770 | inactive | inactive |  |  |  |  |  |  | Cc1cc(/C=C2\SC(=O)NC2=O)c(C)n1-c1ccc(-c2ccc(/C=C3\SC(=O)NC3=O)c(Cl)c2)cc1 |  |  |  | 
 |  |  | inactive |  | inactive | inactive | Active |  |  |  |  |  | O=C1NC(=O)/C(=C/c2ccc(-c3ccc(-n4c(-c5cccs5)cc(/C=C5\SC(=O)NC5=O)c4-c4cccs4)cc3)cc2)S1 | Non-Toxic | > 10 |  | 
361 | 1040 | > 490 |  | 1270 |  |  |  | 1 | 4 | 3410 | 16.6 | 222 | Cc1cc(/C=C2\SC(=O)NC2=O)c(C)n1-c1ccc(-c2ccc(/C=C3\SC(=O)NC3=O)cc2)cc1 |  |  | > 10 | Non-Toxic
